# Data published in PubChem BioAssay AID588777 (Broad Institute, 2011).
# The source made the active and inactive calls.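 The calls were made as follows: active = compound whose fitted half-maximal concentration, rising or falling, is at most ten times its top tested dose; inconclusive = flat fit showing 30 to 70% decrease, or bad fit; inactive = the rest.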
# Target: Scavenger receptor class B member 1 (Mus musculus) (UniProt Q61009)
# Assay: Alexa488-HDL binding change at mSR-BI cells – ldlA[mSR-BI] cells, powder samples, orthogonal assay for SR-BI HDL uptake inhibitor project, dose response (AID 588777)
# Settings: Alexa488-HDL binding fluorescence, 3 h
# How it was run: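 Assay system: ldlA[mSR-BI] cells expressing murine scavenger receptor SR-BI; reagent: Alexa488-labelled HDL at 10 µg/mL; timing: 3 h at 37 °C; measured by: bottom-read Alexa488 fluorescence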
# Sequence of Scavenger receptor class B member 1 (Mus musculus) (Q61009 whole entry, looked up): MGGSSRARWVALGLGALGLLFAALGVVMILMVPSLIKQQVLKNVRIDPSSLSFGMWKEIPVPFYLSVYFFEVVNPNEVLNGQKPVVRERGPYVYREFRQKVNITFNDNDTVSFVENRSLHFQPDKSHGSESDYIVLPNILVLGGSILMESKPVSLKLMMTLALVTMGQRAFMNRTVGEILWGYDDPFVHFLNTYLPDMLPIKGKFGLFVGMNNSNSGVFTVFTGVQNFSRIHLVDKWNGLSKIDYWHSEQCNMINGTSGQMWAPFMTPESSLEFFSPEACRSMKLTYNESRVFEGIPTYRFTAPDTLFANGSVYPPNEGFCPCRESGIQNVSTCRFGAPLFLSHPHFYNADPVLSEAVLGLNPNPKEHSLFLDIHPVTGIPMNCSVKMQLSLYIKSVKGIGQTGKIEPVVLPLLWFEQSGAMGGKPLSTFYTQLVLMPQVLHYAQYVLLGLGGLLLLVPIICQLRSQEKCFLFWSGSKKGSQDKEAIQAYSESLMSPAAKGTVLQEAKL
row,Compound,AC50
1,O=C(Nc1ccc(-c2nc3ccc(NC(=O)c4ccccc4)cc3[nH]2)cc1)c1ccccc1,0.328 µM
2,COc1ccc([C@H]2CC(=O)C=C(c3cccc4c3sc3ccccc34)C2)cc1OC,2.28 µM
3,C[C@@H]1CN([C@H](C)CO)C(=O)c2cc(NC(=O)Cc3cn(C)c4ccccc34)ccc2O[C@@H]1CN(C)S(=O)(=O)c1ccc(F)cc1,21.5 µM
4,O=C(Nc1ccc(-c2nc3cc(NC(=O)c4ccccc4Cl)ccc3o2)cc1)c1ccccc1Cl,0.0819 µM
5,Cc1cc(C(=O)C(C)OC(=O)C2=NNC(=O)CC2)c(C)n1-c1ccc(OC(F)F)cc1 (stereo not drawn),7.45 µM
6,Cc1ccc(-c2nnc(N3CCC(C)CC3)c3ccccc23)cc1C,5.54 µM
7,COC(=O)c1cn(C(=O)c2cccc3ccccc23)c2ccccc12,23 µM
8,CCc1cc2cc3c(cc2nc1SCC(=O)OC(C)C)OCO3,1.48 µM
9,COc1ccc(OC)c(CCNC(=O)c2ccc3c(c2)N(Cc2ccc(F)cc2)CCS3)c1,6.52 µM
10,O=C(Nc1ccc(-c2nc3ccc(NC(=O)c4ccccc4[N+](=O)[O-])cc3[nH]2)cc1)c1ccccc1[N+](=O)[O-],0.0549 µM
11,C[C@H](CO)N1C[C@H](C)[C@H](CN(C)S(=O)(=O)c2ccc(F)cc2)Oc2ccc(NC(=O)Cc3cn(C)c4ccccc34)cc2C1=O,30.9 µM
12,CC(C)OCCCNC(=O)c1ccc(C2SCC(=O)N2Cc2ccco2)cc1 (stereo not drawn),16.5 µM
13,O=C(Nc1ccc(-c2nc3cc(NC(=O)c4ccc(NC(=O)c5cccc6ccccc56)cc4)ccc3[nH]2)cc1)c1ccc(NC(=O)c2cccc3ccccc23)cc1,< 0.015 µM
14,C[C@@H]1CN([C@@H](C)CO)C(=O)c2cc(NC(=O)Cc3cn(C)c4ccccc34)ccc2O[C@H]1CN(C)S(=O)(=O)c1ccc(F)cc1,10.2 µM
15,C[C@@H]1CN([C@H](C)CO)C(=O)c2cc(NC(=O)Cc3cn(C)c4ccccc34)ccc2O[C@H]1CN(C)S(C)(=O)=O,25 µM
16,C[C@H]1CN([C@@H](C)CO)C(=O)c2cc(NC(=O)Cc3cn(C)c4ccccc34)ccc2O[C@H]1CN(C)S(=O)(=O)c1ccc(F)cc1,25.4 µM
17,CC(OC(=O)c1cccc(NS(C)(=O)=O)c1)C(=O)Nc1ccc(N2CCOCC2)cc1 (stereo not drawn),4.47 µM
18,CCOC(=O)N1CCC(NC(=O)c2ccc3c(c2)N(Cc2ccc(F)cc2)CCS3)CC1,2.4 µM
19,C[C@@H]1CN([C@H](C)CO)C(=O)c2cc(NC(=O)Cc3cn(C)c4ccccc34)ccc2O[C@H]1CN(C)S(=O)(=O)c1ccccc1,8.36 µM
20,O=C(Nc1cccc(NC(=O)c2cc([N+](=O)[O-])ccc2Cl)n1)c1cc([N+](=O)[O-])ccc1Cl,5.11 µM
21,C[C@H](CO)N1C[C@H](C)[C@H](CN(C)S(=O)(=O)c2ccc(F)cc2)Oc2ccc(NS(C)(=O)=O)cc2C1=O,21 µM
22,CCc1sc(N2C(=O)C3C4CCC(C4=C(C)C)C3C2=O)nc1-c1ccccc1 (stereo not drawn),0.441 µM
23,CCn1c(COc2c(C)cccc2C)nnc1SCC(=O)N1CCN(c2ccccc2)CC1,5.89 µM

row,Compound,AC50
1,C[C@H]1CN([C@@H](C)CO)C(=O)c2cccc(NC(=O)Nc3ccc(F)cc3)c2O[C@@H]1CN(C)Cc1ccc(Cl)c(Cl)c1,0.533 µM
2,Cc1cc(C)c2c(c1)NC(c1cc3c(cc1Br)OCO3)C1CC=CC21 (stereo not drawn),8.25 µM
3,C[C@@H]1CN([C@@H](C)CO)C(=O)c2cc(NC(=O)Cc3cn(C)c4ccccc34)ccc2O[C@@H]1CN(C)S(=O)(=O)c1ccc(F)cc1,22.8 µM
4,CCOc1ccc(NC(=O)CN2CCN(CC(=O)Nc3cc(OC)cc(OC)c3)CC2)cc1,0.128 µM
5,Cc1cc(SC(C)C(=O)Nc2ncc(Cl)cc2Cl)nc2ccccc12 (stereo not drawn),6.84 µM
6,O=C(Nc1ccc(Cl)cc1C(=O)c1ccc(Cl)cc1)c1cc(Br)ccc1NS(=O)(=O)c1ccc(Cl)cc1,21.7 µM
7,N#Cc1sc2nc(C3CC3)cc(-c3ccc(Cl)cc3)c2c1N,20.1 µM
8,CC(C)(C)NC(=O)N1CCN(c2ncccc2C(F)(F)F)CC1,7.61 µM
9,Nc1ccc(C(=O)Nc2ccc(-c3nc4ccc(NC(=O)c5ccc(N)cc5)cc4[nH]3)cc2)cc1,4.55 µM
10,C[C@@H]1CN([C@H](C)CO)C(=O)c2cc(NC(=O)Cc3cn(C)c4ccccc34)ccc2O[C@H]1CN(C)S(=O)(=O)c1ccc(Cl)cc1,0.168 µM
11,C[C@H]1CN([C@@H](C)CO)C(=O)c2cccc(NC(=O)Nc3ccccc3)c2O[C@@H]1CN(C)Cc1ccc(C(F)(F)F)cc1,19.4 µM
12,C[C@H]1CN([C@@H](C)CO)C(=O)c2cccc(NC(=O)Nc3ccccc3)c2O[C@@H]1CN(C)Cc1ccccc1,13.8 µM
13,C[C@H]1CN([C@@H](C)CO)C(=O)c2cccc(NC(=O)Nc3ccccc3)c2O[C@@H]1CN(C)Cc1ccc(Cl)c(Cl)c1,1.79 µM
14,O=C(Nc1cc(Cl)ccc1Cl)c1cc(Br)ccc1NS(=O)(=O)c1ccc(Cl)c([N+](=O)[O-])c1,4.23 µM
15,C[C@@H]1CN([C@H](C)CO)C(=O)c2cc(NC(=O)Cc3cn(C)c4ccccc34)ccc2O[C@H]1CN(C)C(=O)Nc1ccc(F)cc1,1.93 µM
16,CC(C)NC(=O)Nc1cccc2c1O[C@H](CN(C)Cc1ccc(Cl)c(Cl)c1)[C@@H](C)CN([C@@H](C)CO)C2=O,9.96 µM
17,Cc1ccccc1NC(=O)NCC1CCN(c2ccc(S(=O)(=O)N3CCOCC3)cc2)CC1,3.98 µM
18,COc1cccc(-c2csc(N3CCN(C(=S)Nc4cccc(Cl)c4)CC3)n2)c1,12 µM
19,C[C@@H]1CN([C@H](C)CO)C(=O)c2cc(NC(=O)Cc3cn(C)c4ccccc34)ccc2O[C@H]1CN(C)S(=O)(=O)c1ccc(F)cc1,2.06 µM
20,Cc1cc(C)n(CC(=O)NC2CCCc3c2cnn3-c2ccc(C)c(C)c2)n1 (stereo not drawn),0.0494 µM
21,CCOC(=O)Nc1cccc(NC(=O)c2cc(OC)cc(OC)c2)c1,2.27 µM
22,COc1ccc(-c2nnn(CC(=O)N(C3CCCCC3)C(C)C(=O)NC3CCCC3)n2)cc1OC (stereo not drawn),0.422 µM
23,CCOc1ccccc1/C=C/c1onc(C)c1S(=O)(=O)N1CCC(C(=O)NC(C)(C)C)CC1,11.3 µM

# Same assay, conditions: Alexa488-HDL binding fluorescence, 3 h, at 11 µM (top of the series)
row,Compound,"activity change, either direction"
1,C[C@H](CO)N1C[C@H](C)[C@@H](CN(C)S(=O)(=O)c2ccc(F)cc2)Oc2ccc(NC(=O)Cc3cn(C)c4ccccc34)cc2C1=O,inactive

# Same assay, conditions: Alexa488-HDL binding fluorescence, 3 h, at 35 µM (top of the series)
row,Compound,"activity change, either direction"
1,O=C(Nc1cc(C(F)(F)F)ccc1Cl)c1ccccc1NS(=O)(=O)c1ccc(Cl)cc1,inactive
2,C[C@H](CO)N1C[C@H](C)[C@H](CN(C)S(=O)(=O)c2ccc(F)cc2)Oc2ccc(NC(=O)CCC(F)(F)F)cc2C1=O,inactive
3,C[C@H]1CN([C@@H](C)CO)C(=O)c2cccc(NC(=O)Nc3ccccc3)c2O[C@@H]1CN(C)S(C)(=O)=O,inactive
4,O=C(Nc1ccc(-c2nc3ccc(NC(=O)c4ccc(Cl)cc4)cc3[nH]2)cc1)c1ccc(Cl)cc1,inactive
5,CCC(=O)N1CCc2cc(-c3csc(NC(=O)c4ccco4)n3)ccc21,inactive
6,C[C@H]1CN([C@@H](C)CO)C(=O)c2cc(NC(=O)Nc3ccccc3)ccc2O[C@@H]1CN(C)Cc1ccc(Cl)c(Cl)c1,inactive
7,O=C(Nc1ccc(-c2nc3cc(NC(=O)c4ccccc4[N+](=O)[O-])ccc3o2)cc1)c1ccccc1[N+](=O)[O-],inactive
8,C[C@H]1CN([C@@H](C)CO)C(=O)c2cccc(NS(C)(=O)=O)c2O[C@@H]1CN(C)Cc1ccc(Cl)c(Cl)c1,inactive
9,O=C(Nc1ccccc1)c1ccccc1NS(=O)(=O)c1ccc(Cl)cc1,inactive
10,O=C(Nc1cc(Cl)ccc1Cl)c1cc(Cl)ccc1NS(=O)(=O)c1ccc(Cl)c([N+](=O)[O-])c1,inactive

# Same assay, conditions: Alexa488-HDL binding fluorescence, 3 h, at 68 µM (top of the series)
row,Compound,"activity change, either direction"
1,Cc1ccc2oc(-c3cccc(NC(=O)c4cc(-n5cnnc5)ccc4Cl)c3)nc2c1,inactive
